Data: PubChem BioAssay
Active and inactive are the calls of the source.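 How the source made its calls, unless noted: active means inhibition of the reporter signal at or above 50%; inactive means inhibition below 50%.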

How the values were obtained:
[1] = inhibitors of TNFa-induced NFkB p65 translocation, primary screen, imaging, HUVEC, MLSMR starter and 10KST1 sets (AID 438;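 active means inhibition above 20% together with a positive visual image hit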;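 further: compound added about 3h40 before a 20 min TNFalpha stimulation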;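 on inhibition: signal is the nuclear over cytoplasmic p65 intensity ratio per well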); conditions: HUVEC TNFa-induced p65 nuclear translocation; cell count: measured here: nuclei count (cytotoxicity indicator), at 2.08 µM; inhibition: at 2 µM, stronger effect = higher value, 0% TNFa-plus-vehicle, 100% no-TNFa wells
[2] = inhibitors of mutant huntingtin aggregation, primary screen, imaging, exon1htt(103Q)mCFP cells, high-content imaging (AID 483;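 active means visual image review flags a hit and inhibition of aggregation exceeds 20%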;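 further: compound exposure lasted 3 days before fixation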;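 on nuclei count: percent of the per-plate median nuclei count of sample wells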); conditions: exon1htt(103Q)mCFP cell line, aggregate imaging, at 2 µM; inhibition of aggregation: stronger effect = higher value; nuclei count: measured here: cell count, toxicity
[3] = inhibitors of E-selectin induction by TNFa, primary screen, imaging, HUVEC, immunofluorescence, MLSMR starter and 10KST1 sets (AID 487;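 active means visually confirmed hit in the image check and inhibition above 20%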;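 on inhibition: signal is fraction of cell area covered by stained E-selectin grains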;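 on nuclei count: 100% = median nuclei count of all wells on the same plate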); conditions: HUVEC TNFalpha-induced E-selectin immunofluorescence imaging, at 2 µM; inhibition: stronger effect = higher value; nuclei count: measured here: cell number, toxicity
[4] = molecular target: Voltage-gated potassium channel subunit beta-2 (Rattus norvegicus) (UniProt P62483); test: KvBeta enzyme negative modulators, primary screen, biochemical, NADPH fluorescence (AID 622;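 active means fluorescence slope higher than the sample average by over 3 SD, cut at about -0.22 in these data, passing the limit was not always enough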;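 further: slope of raw intensity against log time taken from 70 to 1610 s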); conditions: recombinant KvBeta, 4-cyanobenzaldehyde reduction, at 10 µM, stronger effect = higher value
Sequence of Voltage-gated potassium channel subunit beta-2 (Rattus norvegicus) (P62483 whole entry, looked up): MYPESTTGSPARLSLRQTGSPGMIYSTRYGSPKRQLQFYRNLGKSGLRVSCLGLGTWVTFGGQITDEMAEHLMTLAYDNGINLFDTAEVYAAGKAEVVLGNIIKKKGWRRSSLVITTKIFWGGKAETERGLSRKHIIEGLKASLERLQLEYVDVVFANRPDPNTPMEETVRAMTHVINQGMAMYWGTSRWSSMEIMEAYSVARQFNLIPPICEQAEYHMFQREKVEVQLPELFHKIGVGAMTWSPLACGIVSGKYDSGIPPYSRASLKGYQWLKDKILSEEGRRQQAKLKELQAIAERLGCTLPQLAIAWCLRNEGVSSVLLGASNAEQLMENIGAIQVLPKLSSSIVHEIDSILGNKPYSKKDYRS

[5] = molecular target: Voltage-gated potassium channel subunit beta-2 (Rattus norvegicus) (UniProt P62483); test: KvBeta positive modulators, primary screen, biochemical, NADPH fluorescence (AID 623;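 active means NADPH fluorescence slope more negative than the mean of all samples by about 3 SD, 99.7% confidence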;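 further: fluorescence intensity change per second fitted from 20 to 320 s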); conditions: Recombinant KvBeta, NADPH fluorescence decrease slope, 10 min; at 10 µM; stronger effect = lower value
[6] = molecular target: Muscarinic acetylcholine receptor M4 (Homo sapiens) (UniProt P08173); test: compounds altering M4/GIRK thallium flux, either direction, primary screen, M4 allosteric agonist project, cell-based, HEK293 M4/GIRK, BTC-AM (AID 625;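 active means fluorescence slope after compound addition differing from the mean of all tested samples at 99.7% confidence, mostly higher but some lower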;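 further: thallium influx through GIRK channels coupled to M4 in HEK293 cells with BTC-AM dye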); conditions: at 10 µM, actives lie on both sides
Sequence of Muscarinic acetylcholine receptor M4 (Homo sapiens) (P08173 whole entry, looked up): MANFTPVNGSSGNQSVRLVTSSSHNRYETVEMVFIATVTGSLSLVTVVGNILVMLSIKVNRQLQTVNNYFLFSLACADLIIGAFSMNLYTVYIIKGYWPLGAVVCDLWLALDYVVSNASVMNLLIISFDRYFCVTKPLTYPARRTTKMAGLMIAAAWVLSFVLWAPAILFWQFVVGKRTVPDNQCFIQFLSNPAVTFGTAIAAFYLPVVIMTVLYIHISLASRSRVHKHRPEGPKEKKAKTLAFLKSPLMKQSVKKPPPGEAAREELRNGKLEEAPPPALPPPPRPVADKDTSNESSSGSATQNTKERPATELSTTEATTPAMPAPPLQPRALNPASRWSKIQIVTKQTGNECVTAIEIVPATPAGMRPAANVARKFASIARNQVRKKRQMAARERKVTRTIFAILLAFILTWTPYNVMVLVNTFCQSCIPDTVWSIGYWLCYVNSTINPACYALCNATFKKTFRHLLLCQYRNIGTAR
Procedure, shortened: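 System: HEK293 cells with M4 receptor and GIRK channels | Incubation: Cells overnight at 37 °C, BTC-AM loading 1 h, reads 2 min total | Technique: Kinetic BTC-AM fluorescence sampled at 1 Hz, 10 s pre-addition baseline | Measure: Post-addition slope, 15–24 s, of baseline-normalized fluorescence | Control set: Carbachol positive, DMSO negative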

[7] = inhibitors of Sendai virus-induced IRF3 signaling, primary screen, TLR/RLR signaling modifier project, cell-based, Sendai virus stimulus, luciferase, 10K MLSCN set (AID 602276;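 active means inhibition at or above 50% at 10 µM; inactive means inhibition below 50%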;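 further: firefly luciferase from ISG56 promoter only with Renilla not read in this screen; 0% = Sendai virus plus DMSO and 100% = medium plus DMSO without virus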); conditions: HEK293 RL24 IRF3 luciferase reporter, at 10 µM, stronger effect = higher value
[8] = inhibitors of poly I:C-induced TLR3 signaling, primary screen, cell-based, poly I:C stimulus, luciferase, 10K MLSCN set (AID 602277); conditions: HEK293-TLR3 RL24 IRF3 luciferase reporter, at 10 µM, stronger effect = higher value

Row | Compound | cell count [1] | inhibition [1] | inhibition of aggregation [2] | nuclei count [2] [%] | inhibition [3] | nuclei count [3] [%] | fluorescence slope [4] | NADPH fluorescence slope [5] | fluorescence slope [6] | inhibition [7] | inhibition [8]
1 | CCn1c(Cc2ccc(OC)cc2)nnc1SCC(=O)Nc1cccc(C(=O)OC)c1 | 433 | 6% (inactive) | 0.9% (inactive) | 110 | -29.7% (inactive) | 107 | -0.469 (inactive) | -1.6e-05 (inactive) | 0.00613 (inactive) | 12.3% (inactive) | 8.51% (inactive)
2 | O=C(NCCN1CCOCC1)C1CC(=O)N(c2ccc(F)c(Cl)c2)C1 (centres undefined) | 353 | -4.7% (inactive) | 21.8% (inactive) | 76.2 | -63.7% (inactive) | 120 | -0.554 (inactive) | -3.9e-05 (inactive) | 0.00645 (inactive) | 10.9% (inactive) | 10.3% (inactive)
3 | CCCN(CCC)C(=O)CSc1nc2ccccc2c(=O)n1C1CCCC1 | 475 | 3% (inactive) | -13.4% (inactive) | 93.4 | -7.5% (inactive) | 117 | -0.452 (inactive) | -1.1e-05 (inactive) | 0.00476 (inactive) | 15.9% (inactive) | 10.1% (inactive)
4 | O=C(Cn1c(SCC(=O)N2CCCc3ccccc32)nc2ccccc21)N1CCCC1 | 723 | -5.1% (inactive) | -15.7% (inactive) | 107 | -126% (inactive) | 124 | -0.458 (inactive) | -3.6e-05 (inactive) | 0.00587 (inactive) | 1.52% (inactive) | 20.1% (inactive)
5 | COc1ccc(C(=O)NCCn2ccc3ccccc32)cc1 | 238 | 7.3% (inactive) | 25.9% (inactive) | 104 | -36.9% (inactive) | 95 | -0.386 (inactive) | -5.6e-06 (inactive) | 0.008 (inactive) | 5.56% (inactive) | -49.2% (inactive)
6 | CCC(=O)NC1(C(F)(F)F)C(=O)NC(C)=C1C#N (centres undefined) | 382 | 3.6% (inactive) | 11.2% (inactive) | 98.2 | -18.8% (inactive) | 105 | -0.445 (inactive) | 4.4e-05 (inactive) | 0.00561 (inactive) | 14.9% (inactive) | 25.3% (inactive)
7 | CCn1c(=O)n(CC(=O)NCc2ccccc2OC)c(=O)c2ccccc21 | 467 | -30.1% (inactive) | -16.5% (inactive) | 100 | -106% (inactive) | 92 | -0.555 (inactive) | -4.7e-05 (inactive) | 0.00528 (inactive) | 18.2% (inactive) | 23.1% (inactive)
8 | CCn1c(C(=O)N2CCCC(C(=O)O)C2)cc2sccc21 (centres undefined) | 335 | 26.3% (active) | -57.1% (inactive) | 115 | -32.2% (inactive) | 115 | -0.485 (inactive) | 8.2e-05 (inactive) | 0.00595 (inactive) | -2.79% (inactive) | -4.5% (inactive)
9 | COc1ccc(Cn2c(C)nc3c(c2=O)c2nc4ccccc4nc2n3Cc2ccco2)cc1 | 375 | -0.6% (inactive) | -1.8% (inactive) | 100 | -42.4% (inactive) | 119 | -0.368 (inactive) | -4.4e-06 (inactive) | 0.00431 (inactive) | 23.6% (inactive) | 9.91% (inactive)
10 | N#CCSCC(=O)Nc1ccc(F)cc1 | 511 | 4.1% (inactive) | -5.3% (inactive) | 108 | 10.5% (inactive) | 99.2 | -0.462 (inactive) | -5.6e-05 (inactive) | 0.00474 (inactive) | 13.5% (inactive) | 26.3% (inactive)
11 | Cc1ccc2cc(CN(CC(C)C)C(=O)C3CCCO3)c(=O)[nH]c2c1 (centres undefined) | 510 | 6.3% (inactive) | 12% (inactive) | 90 | -62.4% (inactive) | 147 | -0.565 (inactive) | 6.7e-05 (inactive) | 0.00521 (inactive) | 3.89% (inactive) | 26.4% (inactive)
12 | CCOC(=O)c1c(NC(=O)CSc2nnc(-c3ccc(OC)cc3)o2)sc2c1CCC2 | 705 | -10.9% (inactive) | -10.3% (inactive) | 113 | -10.2% (inactive) | 91.1 | -0.56 (inactive) | -9.6e-07 (inactive) | 0.0094 (inactive) | 0.872% (inactive) | 5.8% (inactive)
13 | O=C(N1CCCCCC1)N1CCN(C(=O)N2CCOCC2)CC1 | 437 | -13.3% (inactive) | 7.7% (inactive) | 99.6 | -24.8% (inactive) | 134 | -0.563 (inactive) | -1.7e-05 (inactive) | 0.00574 (inactive) | 3.08% (inactive) | -6.18% (inactive)
14 | CCn1c(SCC(=O)NCCc2ccc(Cl)cc2)nnc1-c1cccs1 | 616 | 6.9% (inactive) | 25.3% (inactive) | 69.4 | -11.2% (inactive) | 106 | -0.572 (inactive) | -5e-05 (inactive) | 0.00799 (inactive) | -15.7% (inactive) | -13.3% (inactive)
15 | COc1ccc(Cl)cc1Nc1nc(C)cc(=O)[nH]1 | 271 | -3.7% (inactive) | 10% (inactive) | 61.7 | 39.6% (inactive) | 44 | -0.562 (inactive) | -2.9e-05 (inactive) | 0.00528 (inactive) | 16% (inactive) | 19.5% (inactive)
16 | COc1cc(C)nc(NS(=O)(=O)c2ccc(C)cc2)n1 | 399 | 3.9% (inactive) | -0.3% (inactive) | 97.2 | -45.6% (inactive) | 109 | -0.563 (inactive) | -2.7e-05 (inactive) | 0.00648 (inactive) | 20.8% (inactive) | 23% (inactive)
17 | CCn1c(=O)cc(SCC(=O)N2CCN(C3CCCCC3)CC2)c2ccccc21 | 417 | -5.2% (inactive) | -6.7% (inactive) | 131 | -69.8% (inactive) | 108 | -0.565 (inactive) | 1.7e-06 (inactive) | 0.0055 (inactive) | 8.4% (inactive) | 65.5% (active)
18 | O=C(CN1C(=O)CCSc2ccccc21)Nc1ccc2c(c1)OCO2 | 700 | -1.6% (inactive) | 31.4% (inactive) | 91.2 | -215% (inactive) | 111 | -0.474 (inactive) | -2.4e-05 (inactive) | 0.00631 (inactive) | 12.5% (inactive) | 23.4% (inactive)
19 | Cc1cccc2cc(CN(Cc3nnnn3C3CCCC3)C3CCCCC3)c(=O)[nH]c12 | 349 | 5.8% (inactive) | -3.3% (inactive) | 99.1 | -44% (inactive) | 106 | -0.466 (inactive) | 4.8e-05 (inactive) | 0.00597 (inactive) | 7.22% (inactive) | 21.3% (inactive)
